Source: PubChem BioAssay
Compounds with a hit are over-represented: about 2% of the library has one in this group of screens.
RAD52 inh: inhibitors of human RAD52 DNA annealing; P43351; AID 651710; recombinant RAD52 DNA annealing, FRET fluorescence; hit rate 0.46% among 360,000; inhibition, % at 18.7 µM;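 active = every replicate showing at least 50% inhibition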
Xi reactivation: activators of X-chromosome reactivation in mouse fibroblasts | XiGFP mouse fibroblasts, % GFP-positive cells imaging, 3 d; cells co-treated with 5-aza-dC sensitizer; scaled so ellipticine positive control = 100% | hit rate 0.055% among 360,000 | activation, % at 7.58 µM;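 active = mean normalized replicate activation at least 10% and every replicate at or above 10%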
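Material: XiGFP fibroblasts, SV40-immortalized. Buffer or medium: DMEM plus 5-aza-dC sensitizer. Compound: single concentration per compound, delivered by pin transfer. Times: 3 days compound exposure. Controls: ellipticine 6 µM.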
Ecoli rRNA inh: inhibitors of bacterial rRNA selective over humanized ribosomes; E. coli WT GFP vs humanized-ribosome RFP mutants, fluorescence, 24 h; hits give low values; DMSO median 0, no signal -100; GFP signal change (wild-type ribosome), % (no concentration beside the values); hit rate 1.6% among 350,000; AID 720706;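 active = significant combined selectivity score with lowered wild-type GFP, culture density cut under 30%, mutant RFP and density less affected; inactive = any of these conditions unmet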
RAD54 inh: inhibitors of human RAD54 branch migration | hit rate 0.14% among 360,000 | Q92698 | inhibition, % at 10.4 µM | RAD54 Holliday junction branch migration, FAM/BHQ fluorescence | AID 602329;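 active = mean normalized replicate activity at least 40 and at least half of replicates scoring 40 or more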;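 also: inhibitors cause a drop in the FAM fluorescence signal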
Target sequence (Q92698 whole entry, looked up): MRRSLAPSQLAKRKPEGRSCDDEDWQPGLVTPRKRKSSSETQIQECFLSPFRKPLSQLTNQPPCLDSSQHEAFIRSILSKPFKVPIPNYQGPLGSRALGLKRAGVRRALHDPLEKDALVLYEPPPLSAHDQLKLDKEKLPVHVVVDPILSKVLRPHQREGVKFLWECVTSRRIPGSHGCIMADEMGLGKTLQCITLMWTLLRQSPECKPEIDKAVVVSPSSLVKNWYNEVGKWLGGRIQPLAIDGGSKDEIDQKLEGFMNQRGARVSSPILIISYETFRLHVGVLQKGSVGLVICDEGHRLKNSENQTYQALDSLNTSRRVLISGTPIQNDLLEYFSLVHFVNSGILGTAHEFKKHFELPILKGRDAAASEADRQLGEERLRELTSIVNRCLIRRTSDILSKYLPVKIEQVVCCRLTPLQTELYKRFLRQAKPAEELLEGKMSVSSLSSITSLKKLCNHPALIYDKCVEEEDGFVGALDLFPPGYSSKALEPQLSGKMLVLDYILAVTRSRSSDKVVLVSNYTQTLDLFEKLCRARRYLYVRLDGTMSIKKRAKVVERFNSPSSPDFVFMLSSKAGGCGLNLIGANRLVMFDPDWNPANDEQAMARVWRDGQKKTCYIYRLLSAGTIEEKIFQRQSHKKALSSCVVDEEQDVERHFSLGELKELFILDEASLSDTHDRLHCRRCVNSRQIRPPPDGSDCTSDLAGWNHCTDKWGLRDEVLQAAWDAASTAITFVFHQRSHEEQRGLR
PglD inh: PglD (C. jejuni) enzyme inhibition; purified PglD enzyme, DTNB colorimetric CoA detection; inhibition, % at 12.5 µM; hit rate 0.098% among 360,000; in the data active = inhibition above about 16%, passing the limit was not always enough
E-selectin induc: E-selectin induction on HUVECs; P16581; HUVEC E-selectin immunofluorescence imaging; normalized: neutral wells 0, TNF-alpha wells 100; activation, % at 7.58 µM; hit rate 0.37% among 260,000; AID 686992;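 active = mean E-selectin-positive cell signal at least 10% of the positive control, reached in at least 60% of replicates, without over 20% cell loss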
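assay system = HUVEC, human umbilical vein endothelial cells | input = 3,000 HUVEC seeded per well | medium = EGM-2 growth medium on 0.1% gelatin-coated wells | dosing = one compound dose added by pin transfer | signal = immunofluorescence imaging | read-out basis = % PE-positive cells | control set = TNF-alpha, DMSO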
A number is an active result; - = inactive; . = no result given.

SMILES	RAD52 inh	Xi reactivation	Ecoli rRNA inh	RAD54 inh	PglD inh	E-selectin induc
CC(C)n1cnc2c(NCc3ccccc3)cc(Cc3ccc(F)cc3)cc21	-	-	-21	-	-	-
O=C(Nc1cc(S(=O)(=O)N2CCOCC2)ccc1N1CCOCC1)c1ccccc1[N+](=O)[O-]	-	-	-	-	-	.
Cc1noc(C)c1S(=O)(=O)N(C)C[C@@H]1OCCCC[C@H](C)Oc2ccc(NC(=O)Cc3ccccc3)cc2C(=O)N([C@H](C)CO)C[C@@H]1C	-	-	-	-	-	-
COc1ccc2c3c(n(C)c2c1)[C@H](CO)N(C(=O)CC1CC1)CC31CN(Cc2nccs2)C1	-	-	-	.	.	-
CCOC(=O)c1nc(C)sc1-c1ccnn1S(=O)(=O)c1cccc(Cl)c1	-	-	-29	.	.	-
Cc1cc(N/N=C/c2ccccc2)nc(NCc2ccccc2)n1	-	-	-35	-	-	.
CCO[C@@H]1OC(C(=O)N2CCCC2)=C[C@H](C2CCCCC2)[C@H]1CCCO	-	.	.	-	-	.
O=C(COC(=O)c1ccccc1NC(=O)c1ccco1)NC1CC1	-	-	-	.	.	.
C[C@@H]1CCCCO[C@H](CN(C)C(=O)c2ccccc2)[C@@H](C)CN([C@@H](C)CO)C(=O)c2cc(NC(=O)Cc3ccccc3)ccc2O1	-	-	-	-	-	-
C[C@@H]1CN([C@@H](C)CO)C(=O)Cc2cc(NC(=O)Nc3cccc4ccccc34)ccc2O[C@H]1CN(C)Cc1ccc2c(c1)OCO2	53.7	-	-	-	-	.
COCC(=O)Nc1ccc2c(c1)OC[C@H](C)N(Cc1cccc(F)c1)C[C@@H](C)[C@@H](OC)CN(C)C2=O	-	-	-	-	-	-
COc1ccccc1N1CCN(/N=C/C=C/c2ccccc2[N+](=O)[O-])CC1	-	-	-16.8	-	-	-
Cc1cccc(N2CCN(C(=O)c3ccc4nc[nH]c4c3)CC2)c1C	-	-	-	-	-	-
COc1ccc2cc3cc(C(=O)NCCCN4CCOCC4)oc3nc2c1	.	.	.	60	-	.
O=C(C[C@@H]1CC[C@@H]2[C@H](COC[C@@H](O)CN2CC2CC2)O1)NCc1ccc(Cl)cc1	-	-	-	-	-	-
Cc1ccccc1NC(=O)CN1C(=O)S/C(=C\c2ccc(-c3cc(C(=O)O)ccc3C)o2)C1=O	-	40.1	-	.	.	.
Cc1ccc(C(C)(C)C)c(OCCCn2ccnc2)c1	-	-	-	.	.	.
C[C@H](CO)N1C[C@H](C)[C@H](CN(C)Cc2ccc3c(c2)OCO3)OCCCC[C@H](C)Oc2ccc(NC(=O)Nc3ccccc3)cc2C1=O	56	-	-	-	-	-
CCOC(=O)C1=C(C)NC(=S)NC1/C=C/c1ccccc1 (stereo unspecified)	.	36	.	-	-	.
COCCCNC(=O)[C@@]1(CCS(=O)(=O)c2ccccc2)COC(c2ccc(OCCCO)cc2)=N1	-	.	.	-	-	.
COc1ccc(S(=O)(=O)N(C)C[C@H]2OCCCC[C@@H](C)Oc3ccc(NC(=O)Nc4ccccc4)cc3C(=O)N([C@@H](C)CO)C[C@@H]2C)cc1	.	-	-	-	-	-
O=C(Nc1cccc(Cl)c1)N1C[C@@H]2[C@H](c3ccccc31)[C@@H](CO)N2C(=O)c1cccnc1	-	-	-51	-	-	-
Cc1nc(-c2ccc(NC(=O)c3ccccc3C)cc2)cs1	-	-	-27	-	-	-
O=C(COc1cccnc1[N+](=O)[O-])N1N=C(c2ccc(Cl)cc2)CC1c1ccco1 (stereo unspecified)	-	-	-20	.	.	.
COc1ccc2c(c1)c(C(=O)OCCN(C)C)c(C)n2C	.	.	.	59	-	.
SMILES	RAD52 inh	Xi reactivation	Ecoli rRNA inh	RAD54 inh	PglD inh	E-selectin induc
COc1ccccc1N1CCN(/N=C\c2ccccc2)CC1	-	-	-	-	-	.
Cc1ccccc1CCN1CCCC(CN(C)C(=O)c2ccc3ncccc3c2)C1 (stereo unspecified)	-	-	-	-	-	68.3
O=C(O)c1ccc(Nc2cc(Cl)c3nonc3c2[N+](=O)[O-])cc1	-	-	-	-	-	-
O=C(NCC[C@H]1CC[C@@H](NC(=O)C2CCCCC2)[C@H](CO)O1)c1cc(Cl)cc(Cl)c1	-	-	-	-	-	-
CCCNC(=O)Nc1ccc2c(c1)OC[C@@H](C)N(Cc1cccnc1)C[C@H](C)[C@H](OC)CN(C)C2=O	-	-	-	.	-	-
CC(NCCC1(Cc2ccccc2Cl)CCOC(C)(C)C1)c1cccs1 (stereo unspecified)	-	-	-38.8	-	-	-
COc1cccc(CSc2nnc(CSc3nc4nc(C)cc(C)n4n3)s2)c1	-	.	-29	-	-	.
CCOC(=O)c1cnc(-n2nc(C)cc2C)nc1Nc1ccc(OC)cc1	.	.	.	-	-	.
Nc1cc(N2CCOCC2)c(Cl)cc1[N+](=O)[O-]	-	-	-21	.	.	-
COc1ccc(C#Cc2ccc3c(c2)O[C@@H](CN(C)C(=O)Nc2cccc(OC)c2)[C@H](C)CN([C@@H](C)CO)S3(=O)=O)cc1	-	-	-	-	-	35.2
Cc1cc(N/N=C/c2ccc(Cl)cc2)nc(NCc2ccccc2)n1	-	-	-	.	.	-
COc1ccc(C(=O)N(c2ccccc2)c2nccc3ccccc23)cc1OC	-	-	-19	-	-	-
O=C1N=c2ccccc2=C1c1sc(=S)n(NC(=O)c2ccccc2)c1O	-	-	-	-	-	-
COc1ccc(C(=O)/C=C/c2ccccc2)c(OC)c1	-	.	-	-	-	.
O=S(=O)(c1ccc(F)cc1)N1CCCCN2[C@H](CO)[C@@H](c3ccc(-c4ccccc4F)cc3)[C@H]2C1	56	.	.	-	-	.
COc1ccc2c3c([nH]c2c1)[C@@H](CO)N(C(=O)Nc1ccc(F)cc1)CC31CN(S(=O)(=O)c2cccs2)C1	.	-	-	.	.	-
Fc1ccc(NC(=S)Nc2cc(-c3ccccc3)[nH]n2)cc1Cl	-	-	-54	-	-	30
CC(=O)Nc1cccc2c1Cc1ccccc1-2	.	.	.	-	-	.
COc1ccc(S(=O)(=O)N(C)C[C@H]2Oc3cc(-c4ccccc4OC)ccc3S(=O)(=O)N([C@H](C)CO)C[C@@H]2C)cc1	-	-	-	-	-	-
Cc1ccc2nc(N/C(=N/S(=O)(=O)c3cccs3)c3ccccc3Cl)sc2c1	-	-	-32.3	-	-	-
CCCCN(C(=S)NC(=O)c1ccccc1)c1c(N)n(Cc2ccccc2)c(=O)[nH]c1=O	-	-	-	-	-	40
C(=N\N(Cc1ccccc1)c1ccccc1)/c1cccnc1	-	-	-	.	.	.
